Laboratory results reported in ChEMBL document CHEMBL3585273, “Discovery of Tricyclic Clerodane Diterpenes as Sarco/Endoplasmic Reticulum Ca(2+)-ATPase Inhibitors and Structure-Activity Relationships” (J Nat Prod, 2015).

Key:
[1] = Inhibition of Wistar rat stomach H+,K+-ATPase after 1 hr
[2] = target: T1, Sarcoplasmic/endoplasmic reticulum calcium ATPase 1 (Oryctolagus cuniculus, UniProt P04191); experiment: Binding affinity to rabbit skeletal muscle SERCA1a preincubated for 5 mins followed by Mg-ATP addition measured over 6 mins by spectrophotometric analysis
T1 sequence (P04191 whole entry): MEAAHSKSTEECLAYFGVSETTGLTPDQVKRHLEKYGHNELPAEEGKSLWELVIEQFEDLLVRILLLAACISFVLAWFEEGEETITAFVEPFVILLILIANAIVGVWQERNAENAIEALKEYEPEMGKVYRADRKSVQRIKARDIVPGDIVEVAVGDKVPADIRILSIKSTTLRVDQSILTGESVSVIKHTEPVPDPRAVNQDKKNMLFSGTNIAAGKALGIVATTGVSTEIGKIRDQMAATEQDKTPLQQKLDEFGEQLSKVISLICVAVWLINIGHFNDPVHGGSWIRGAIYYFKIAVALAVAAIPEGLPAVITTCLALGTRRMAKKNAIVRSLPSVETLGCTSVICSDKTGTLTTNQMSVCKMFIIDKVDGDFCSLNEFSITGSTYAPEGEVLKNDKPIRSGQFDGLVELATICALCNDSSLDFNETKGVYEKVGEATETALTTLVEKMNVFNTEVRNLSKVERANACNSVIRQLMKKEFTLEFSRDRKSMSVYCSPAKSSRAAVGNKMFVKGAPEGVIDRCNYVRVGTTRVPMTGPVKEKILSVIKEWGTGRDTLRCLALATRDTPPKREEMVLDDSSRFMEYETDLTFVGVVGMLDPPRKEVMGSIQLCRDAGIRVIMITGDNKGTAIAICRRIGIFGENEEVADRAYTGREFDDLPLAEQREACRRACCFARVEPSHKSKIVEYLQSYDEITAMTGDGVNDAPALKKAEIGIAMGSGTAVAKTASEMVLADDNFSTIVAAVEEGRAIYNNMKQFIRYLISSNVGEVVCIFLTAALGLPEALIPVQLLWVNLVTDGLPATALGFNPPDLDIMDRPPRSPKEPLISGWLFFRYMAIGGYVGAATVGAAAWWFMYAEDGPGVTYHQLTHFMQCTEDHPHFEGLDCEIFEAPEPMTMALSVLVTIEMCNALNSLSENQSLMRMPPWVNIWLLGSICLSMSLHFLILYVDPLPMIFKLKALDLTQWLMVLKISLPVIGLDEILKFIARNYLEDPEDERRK
Procedure, shortened: (§1)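 Rabbit skeletal muscle SR-purified SERCA1a (1 mg/mL) equilibrated in E2 state: 1 mM EGTA, 1 mM Mg2+, 10 mM Tes pH 7.5, 100 mM KCl. 10 μg protein plus compound (1.25–100 μM) preincubated 5 min at 23 °C in ATP-regenerating medium (0.1 mM Ca2+, 1 mM PEP, pyruvate kinase, lactate dehydrogenase, 0.175 mM NADH). Started with 5 mM Mg-ATP; A340 read over 6 min; three repeats.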

Sus scrofa = species on record: Sus scrofa; experiment: Inhibition of pig kidney outer medulla Na+,K+-ATPase at 50 uM relative to control
Procedure, shortened: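 Purified pig kidney outer medulla Na+,K+-ATPase membranes. Steady-state activity at 37 °C in 130 mM NaCl, 20 mM KCl, 4 mM MgCl2, 3 mM ATP, 20 mM histidine pH 7.4. Read-out is phosphate liberation, with 1 mM ouabain as the nonspecific ATPase blank. Compounds tested over 1–50 μM.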

CCRF-CEM = experiment: Cytotoxicity against human CCRF-CEM cells assessed as cell viability after 24 hrs by MTT assay; type: functional, cell-based
Procedure, shortened: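 Human acute lymphoblastic leukemia CCRF-CEM cells seeded at 4 × 10^4 cells/well and exposed 24 h to a range of compound concentrations. Viability read by MTT. Doxorubicin served as positive control and 0.1% DMSO as solvent control. IC50 derived by nonlinear regression. Data are means ± SD of three independent experiments.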

[3] = target: T1, Sarcoplasmic/endoplasmic reticulum calcium ATPase 1; experiment: Binding affinity to rabbit hind leg muscle SERCA1a by pyruvate kinase and lactate dehydrogenase coupled assay; procedure, shortened: as §1

Compound IVERMECTIN has an IC50 [1] of 7.59 µM.
With `C=C/C(C)=C/C[C@]1(C)[C@H](C)C[C@H](O)[C@@]23C(=C[C@H](OC(=O)c4ccc(O)cc4)C[C@@H]12)[C@@H](OC(C)=O)O[C@H]3OC(C)=O` [CASEARBORIN D] the Kd [2] was 2 µM, the inhibition (Sus scrofa) was 23.8% and the IC50 (CCRF-CEM) was 1.1 µM.
With `C=CC(=C)CC[C@]1(C)[C@H](C)C[C@H](OC(=O)CC(O)CCCCCCCCC)[C@@]23C(=C[C@H](O)C[C@@H]12)[C@@H](OC(C)=O)O[C@H]3OC(C)=O` (stereo partly drawn) the Kd [2] was 7.5 µM and the inhibition (Sus scrofa) was 26.3%.
With `C=CC(=C)CC[C@]1(C)[C@H](C)C[C@H](OC(=O)/C=C/c2ccccc2)[C@@]23C(=C[C@H](O)C[C@@H]12)[C@@H](OC(C)=O)O[C@H]3OC(C)=O` the Kd [2] was 48.1 µM.
For `C=C/C(C)=C/C[C@]1(C)[C@H](C)C[C@H](OC(C)=O)[C@@]23C(=C[C@H](OC(=O)c4ccc(O)cc4)C[C@@H]12)[C@@H](OC(C)=O)O[C@H]3OC(C)=O`, the Kd [2] was 20.1 µM and the IC50 (CCRF-CEM) was 1.2 µM.
For `CC(=O)O[C@H]1O[C@@H](OC(C)=O)[C@]23C1=C[C@H](O)C[C@H]2[C@](C)(CCC1=CCOOC1)[C@H](C)C[C@@H]3OC(=O)/C=C/c1ccccc1`, the Kd [2] was 22.3 µM.
In the case of `C[C@H](C[C@H](O)[C@H]1OC1(C)C)C1=C2C[C@H](O)[C@H]3[C@@]4(C)CCC(=O)C(C)(C)[C@@H]4CC[C@]3(C)[C@@]2(C)CC1` [ALISOL B], the Kd [3] is reported as 27 µM.
`C=CC(=C)[C@H](O)C[C@]1(C)[C@H](C)C[C@H](OC(=O)CC(O)CCCCCCCCC)[C@@]23C(=C[C@H](O)C[C@@H]12)[C@@H](OC(C)=O)O[C@H]3OC(C)=O` (stereo partly drawn) gave a Kd [2] of 31.5 µM.
With `C=C/C(C)=C/C[C@]1(C)[C@H](C)[C@@H](OC(=O)CCC)[C@H](O)[C@@]23C(=C[C@H](OC)C[C@@H]12)[C@@H](OC(=O)CCC)O[C@H]3OC(C)=O` the Kd [2] was 10.1 µM, the inhibition (Sus scrofa) was 4.41% and the IC50 (CCRF-CEM) was 0.7 µM.
With `C=CC(=C)CC[C@]1(C)[C@H](C)C[C@H](O)[C@@]23C(=C[C@@H](OC(=O)/C=C/c4ccccc4)C[C@@H]12)[C@@H](OC(C)=O)O[C@H]3OC(C)=O` the Kd [2] was 32.1 µM.
`C=C/C(C)=C/C[C@]1(C)[C@H](C)CC[C@@]23C(=CC(=O)C[C@@H]12)[C@@H](OC(C)=O)O[C@H]3OC(C)=O` gave a Kd [2] of 96.5 µM.
For `C=C/C(C)=C/C[C@]1(C)[C@H](C)[C@@H](O)[C@H](O)[C@@]23C(=C[C@H](OC)C[C@@H]12)[C@@H](O)O[C@H]3O`, the Kd [2] was > 100 µM, the inhibition (Sus scrofa) was 6.55% and the IC50 (CCRF-CEM) was 4.3 µM.
With `C=CC(=C)CC[C@]1(C)[C@H](C)CC[C@@]23C(C[C@H](OC(C)=O)C[C@@H]12)[C@@H](OC(C)=O)O[C@H]3OC(C)=O` (stereo partly drawn) the Kd [2] was 103 µM and the IC50 (CCRF-CEM) was 12 µM.
In the case of `C[C@H]1O[C@@H](O[C@H]2CC[C@@]3(C)[C@@H](CC[C@]4(C)[C@@H]3C=C[C@]35OC[C@@]6(CCC(C)(C)C[C@H]63)[C@H](O)C[C@]54C)[C@]2(C)CO)[C@H](O)[C@@H](O[C@@H]2O[C@H](CO)[C@@H](O)[C@H](O)[C@H]2O)[C@@H]1O`, the Kd [3] is reported as 50 µM.
